Each structure is given as a SMILES string.

Sequence of 1,25-dihydroxyvitamin D(3) 24-hydroxylase, mitochondrial (Homo sapiens, UniProt Q07973, M416T) (Q07973 36-514 M416T limits assumed): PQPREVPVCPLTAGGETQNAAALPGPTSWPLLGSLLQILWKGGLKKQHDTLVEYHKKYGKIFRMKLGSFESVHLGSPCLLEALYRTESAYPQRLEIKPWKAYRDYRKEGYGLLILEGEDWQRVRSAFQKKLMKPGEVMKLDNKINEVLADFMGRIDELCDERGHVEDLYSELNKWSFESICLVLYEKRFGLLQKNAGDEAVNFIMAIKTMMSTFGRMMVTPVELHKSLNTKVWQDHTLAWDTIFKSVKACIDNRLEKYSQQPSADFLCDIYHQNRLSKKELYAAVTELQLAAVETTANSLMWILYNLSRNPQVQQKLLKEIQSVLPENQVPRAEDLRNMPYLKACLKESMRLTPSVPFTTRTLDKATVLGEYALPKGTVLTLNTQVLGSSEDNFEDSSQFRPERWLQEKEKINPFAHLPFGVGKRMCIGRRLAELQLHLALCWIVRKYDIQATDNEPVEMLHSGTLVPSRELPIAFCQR
Sequence of 1,25-dihydroxyvitamin D(3) 24-hydroxylase, mitochondrial (Homo sapiens, UniProt Q07973, L148F) (Q07973 36-514 L148F limits assumed): as the sequence (Q07973 36-514 M416T limits assumed) above, with L113F, T381M counted along it

The first data set has as its target T1, Sterol 26-hydroxylase, mitochondrial (Homo sapiens, UniProt Q02318).
T1 sequence (Q02318 whole entry): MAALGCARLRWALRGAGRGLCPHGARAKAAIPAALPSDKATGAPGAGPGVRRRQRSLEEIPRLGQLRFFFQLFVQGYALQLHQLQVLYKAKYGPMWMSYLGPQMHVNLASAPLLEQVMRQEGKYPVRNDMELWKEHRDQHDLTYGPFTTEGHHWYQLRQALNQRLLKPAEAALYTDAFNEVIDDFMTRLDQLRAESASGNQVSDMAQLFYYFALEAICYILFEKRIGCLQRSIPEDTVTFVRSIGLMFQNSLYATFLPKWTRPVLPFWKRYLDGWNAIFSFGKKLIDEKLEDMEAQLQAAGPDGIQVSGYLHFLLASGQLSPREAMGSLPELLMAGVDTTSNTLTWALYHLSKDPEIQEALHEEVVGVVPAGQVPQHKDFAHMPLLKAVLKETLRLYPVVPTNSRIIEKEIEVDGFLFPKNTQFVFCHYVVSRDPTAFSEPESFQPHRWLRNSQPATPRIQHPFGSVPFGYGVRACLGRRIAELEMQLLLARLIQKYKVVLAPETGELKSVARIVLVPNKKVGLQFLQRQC
Kind of data set: Inhibition of CYP27A1 expressed in […]. The class given is cell-based, CHO. Summed up:
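V79-4 fibroblasts stably expressing wild-type CYP27A1 were cultured in supplemented DMEM and plated in 6-well plates 24 h before use. They were incubated for 24 h in 1% BSA DMEM with 1α-OH-D₃ substrate plus DPPD, with inhibitors at four concentrations (10⁻⁴–10⁻⁷ M). No-inhibitor, dead-cell and no-cell controls were included. Methanol stopped the reaction, then Bligh-Dyer extraction and silica HPLC with photodiode-array detection quantified the metabolite.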
For the compound `COc1ccc2c(c1)CC/C(=C\c1ccccc1/C=C/c1ccccc1)C2=O`, 5.69 µM corresponded to half-maximal inhibition (IC50). `COc1ccc2c(c1)CCC(Cc1ccccc1C(F)(F)F)C2=O` (stereo not given): it took 5.34 µM to reach half-maximal inhibition (IC50). Regarding `CCc1ccccc1CC1CCc2cc(OC)ccc2C1=O` (stereo not given), the IC50 – broadly, the midpoint of a concentration-inhibition curve – is 8.23 µM. `COc1ccc2c(c1)CCC(Cc1ccccc1Br)C2=O` (stereo not given): the IC50 was found to be 0.059 µM. `COc1ccc2c(c1)CC/C(=C\c1ccccc1Br)C2=O` displayed an IC50 of 4.33 µM.

A further data set concerns the target 1,25-dihydroxyvitamin D(3) 24-hydroxylase, mitochondrial (Homo sapiens, UniProt Q07973, L148F). The experiment in a line: Inhibition of CYP24A1 L148F mutant expressed in […]. The class given is cell-based, CHO. Summed up: (§1)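 V79-4 Chinese hamster lung fibroblasts stably expressing wild-type or mutant (L148F, M416T) CYP24A1 were grown in DMEM with FCS, antibiotics and hygromycin at 5% CO₂, then subcultured into 6-well plates for 24 h. Incubation was for 6 h in 1% BSA DMEM with 100,000 CPM/well [1β-³H]1α,25-(OH)₂D₃ and DPPD antioxidant. Inhibitors, from ethanol stocks, were tested at 10⁻⁴–10⁻⁷ M. Methanol stopped the reaction, followed by scintillation counting.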
In the case of `COc1ccc2c(c1)CCC(Cc1ccccc1CCc1ccccc1)C2=O` (stereo not given), the “inhibition (INH)” value was “Active”.

The next data set deals with 1,25-dihydroxyvitamin D(3) 24-hydroxylase, mitochondrial (Homo sapiens, UniProt Q07973, M416T). Kind of data set: Inhibition of CYP24A1 M416T mutant expressed in […]. The class given is cell-based, CHO. Summed up:
as §1
Regarding `COc1ccc2c(c1)CCC(Cc1ccccc1CCc1ccccc1)C2=O` (stereo not given), the “inhibition (INH)” value is listed as “Active”.

The next data set deals with T2, 1,25-dihydroxyvitamin D(3) 24-hydroxylase, mitochondrial (Homo sapiens, UniProt Q07973).
T2 sequence (Q07973 whole entry): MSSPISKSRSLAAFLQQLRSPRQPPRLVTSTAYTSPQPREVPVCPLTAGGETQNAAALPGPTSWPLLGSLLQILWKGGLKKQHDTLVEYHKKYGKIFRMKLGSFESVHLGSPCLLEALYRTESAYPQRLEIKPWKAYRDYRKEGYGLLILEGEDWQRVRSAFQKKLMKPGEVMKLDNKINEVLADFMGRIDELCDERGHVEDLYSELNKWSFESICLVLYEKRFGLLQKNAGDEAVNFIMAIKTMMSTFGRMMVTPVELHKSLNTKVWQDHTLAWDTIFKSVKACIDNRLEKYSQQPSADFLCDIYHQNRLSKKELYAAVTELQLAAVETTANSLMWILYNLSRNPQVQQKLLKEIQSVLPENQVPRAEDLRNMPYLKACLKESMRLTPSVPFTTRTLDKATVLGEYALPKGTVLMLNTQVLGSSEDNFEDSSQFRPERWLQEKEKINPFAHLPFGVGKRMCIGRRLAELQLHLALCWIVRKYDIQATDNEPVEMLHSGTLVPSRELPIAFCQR
Kind of data set: Inhibition of CYP24A1 expressed in […]. The class given is cell-based, CHO.
`COc1ccc2c(c1)CCC(Cc1ccccc1CCc1ccccc1)C2=O` (stereo not given) came in with an IC50 of 25.6 µM. Compound `COc1ccc2c(c1)CC/C(=C\c1ccccc1-c1ccccc1)C2=O` gave an IC50 of 111 µM. In the case of `COc1ccc2c(c1)CC/C(=C\c1ccccc1/C=C/c1ccccc1)C2=O`, the IC50 was determined as 5.08 µM.

In the case of `COc1ccc2c(c1)CCC(Cc1ccccc1C(F)(F)F)C2=O` (stereo not given), the midpoint of inhibition, the IC50, lay at 2.08 µM. On the same count and under the same terms, in the case of `CCc1ccccc1CC1CCc2cc(OC)ccc2C1=O` (stereo not given) it was 1.92 µM; in that of `COc1ccc2c(c1)CCC(Cc1ccccc1Br)C2=O` (stereo not given), 16.3 µM. Take `COc1ccc2c(c1)CCC(Cc1ccccc1-c1ccccc1)C2=O` (stereo not given): half-maximal inhibition (IC50) required 128 µM. The compound `COc1ccc2c(c1)CCC(Cc1ccccc1/C=C/c1ccccc1)C2=O` (stereo not given) showed an IC50 of 343 µM. `COc1ccc2c(c1)CC/C(=C\c1ccccc1C(F)(F)F)C2=O` yielded an IC50 of 11.2 µM. As to `CCc1ccccc1/C=C1\CCc2cc(OC)ccc2C1=O`, it took 10.8 µM to reach half-maximal inhibition (IC50). In turn, `COc1ccc2c(c1)CC/C(=C\c1ccccc1C)C2=O` registered an IC50 of 480 µM. Same read-out and setting: in the case of `COc1ccc2c(c1)CCC(Cc1ccccc1C)C2=O` (stereo not given) it was 127 µM; in that of `COc1ccc2c(c1)CC/C(=C\c1ccccc1Br)C2=O`, 122 µM.

Source of the values: ChEMBL document CHEMBL1250470, “Synthesis and CYP24A1 inhibitory activity of (E)-2-(2-substituted benzylidene)- and 2-(2-substituted benzyl)-6-methoxy-tetralones” (Eur J Med Chem, 2010).
